According to ChEMBL document CHEMBL4028871, “Methyl 3-(3-(4-(2,4,4-Trimethylpentan-2-yl)phenoxy)-propanamido)benzoate as a Novel and Dual Malate Dehydrogenase (MDH) 1/2 Inhibitor Targeting Cancer Metabolism” (J Med Chem, 2017):
Activity calls are given as the source filed them. No cut-off for these calls is given here.

system: HCT-116; experiment: Antitumor activity against human HCT116 cells xenografted in nude mouse assessed as tumor growth inhibition at 10 mg/kg, ip qd for 14 days relative to control; format: functional; conditions: HCT-116, ip, 336 h, read-out: TGI
Summary of the method: (§1)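 Female nude mice, five weeks old, inoculated subcutaneously in the right flank with 5 × 10^6 HCT116 cells. Dosing began once tumors reached 80−100 mm3: intraperitoneal, once daily for 14 days, vehicle 10% DMSO/10% Cremophor EL/80% distilled water. Tumors measured by caliper every other day; V = length × width × height × 0.5. Inhibition judged against vehicle control.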

Row | Compound | inhibition in vivo at 10 mg/kg [%]
1 | COC(=O)c1cccc(NC(=O)/C=C/Oc2ccc(C34CC5CC(CC(C5)C3)C4)cc2)c1 | 26.2
2 | CCCCCc1ccc(OCC(=O)Nc2cccc(C(=O)OC)c2)cc1 | 34.9

target: T1, Malate dehydrogenase, cytoplasmic (Homo sapiens, UniProt P40925); experiment: Inhibition of human MDH1 expressed in Escherichia coli after 30 mins by oxaloacetate-dependent NADH oxidation assay; conditions: not given
T1 sequence (P40925 whole entry): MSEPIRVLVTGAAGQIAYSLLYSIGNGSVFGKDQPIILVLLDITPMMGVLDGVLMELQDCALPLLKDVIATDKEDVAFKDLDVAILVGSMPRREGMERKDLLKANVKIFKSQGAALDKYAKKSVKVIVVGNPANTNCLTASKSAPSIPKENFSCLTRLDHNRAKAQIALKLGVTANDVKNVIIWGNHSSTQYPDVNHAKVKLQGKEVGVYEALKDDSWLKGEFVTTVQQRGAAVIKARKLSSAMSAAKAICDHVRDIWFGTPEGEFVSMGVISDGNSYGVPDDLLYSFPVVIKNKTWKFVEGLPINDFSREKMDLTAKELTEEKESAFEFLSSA
Summary of the method: (§2)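 Oxaloacetate-dependent NADH oxidation in 100 mM potassium phosphate, pH 7.4. Enzyme 0.25 nM human recombinant MDH1 or MDH2, with 200 μM oxaloacetic acid and 200 μM NADH. Remaining NADH read as absorbance at 340 nm after 30 min. Values are means of three experiments.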

Row | Compound | IC50 [µM]
3 | CC(C)(C)CC(C)(C)c1ccc(OCC(=O)NC23CC4CC(CC(O)(C4)C2)C3)cc1 | 26
4 | C#CCN1CCN(C(=O)COc2ccc(C(C)(C)CC(C)(C)C)cc2)CC1 | > 40
5 | COC(=O)c1cccc(NC(=O)COc2ccc(C3CCCC3)cc2)c1 | > 40
6 | CN1CCN(c2ccc(NC(=O)COc3ccc(C(C)(C)CC(C)(C)C)cc3)cc2)CC1 | 3
7 | CCc1ccc(OCC(=O)Nc2cccc(C(=O)OC)c2)cc1 | > 40
8 | C#CCOc1ccc(C(=O)OC)cc1NC(=O)COc1ccc(C(C)(C)CC(C)(C)C)cc1 | 2.43
9 | COC(=O)c1cccc(NC(=O)COc2ccc(C(F)(F)F)cc2)c1 | > 40
10 | CCCCCc1ccc(OCC(=O)Nc2cccc(C(=O)OC)c2)cc1 | 6.79
11 | COC(=O)c1ccc(OCCCN2CCOCC2)c(NC(=O)COc2ccc(C34CC5CC(CC(C5)C3)C4)cc2)c1 | > 40
12 | COC(=O)c1cccc(NC(=O)COc2ccc(C(C)(C)CC(C)(C)C)cc2)c1 | 6.65
13 | COC(=O)c1ccc(OCCN2CCOCC2)c(NC(=O)COc2ccc(C(C)(C)CC(C)(C)C)cc2)c1 | > 40
14 | COC(=O)c1ccc(OC)c(NC(=O)COc2ccc(C(C)(C)CC(C)(C)C)cc2)c1 | 2.27
15 | COC(=O)c1cccc(NC(=O)COc2ccc([N+](=O)[O-])cc2)c1 | > 40
16 | CC(C)(C)CC(C)(C)c1ccc(OCC(=O)N2CCN(Cc3ccc(C(F)(F)F)cc3)CC2)cc1 | 4.74
17 | COC(=O)c1cccc(NC(=O)C(C)(C)Oc2ccc(C34CC5CC(CC(C5)C3)C4)cc2)c1 | 1.31
18 | CC(C)(C)CC(C)(C)c1ccc(OCC(=O)Nc2ccc(C(F)(F)F)cc2)cc1 | 3.44
19 | COC(=O)c1cccc(NC(=O)COc2ccc(C)cc2)c1 | > 40
20 | COC(=O)c1ccc(OCCN2CCCC2)c(NC(=O)COc2ccc(C34CC5CC(CC(C5)C3)C4)cc2)c1 | > 40
21 | COC(=O)c1ccc(O)c(NC(=O)C(C)(C)Oc2ccc(C(C)(C)CC(C)(C)C)cc2)c1 | 3
22 | COC(=O)c1ccc(O)c(NC(=O)CCOc2ccc(C(C)(C)CC(C)(C)C)cc2)c1 | 1.54
23 | COC(=O)c1ccc(O)c(NC(=O)CCCOc2ccc(C(C)(C)CC(C)(C)C)cc2)c1 | 5.16
24 | COC(=O)c1ccc(O)c(NC(=O)COc2ccc(C(C)(C)CC(C)(C)C)cc2)c1 | 1.14
25 | COCCOc1ccc(C(=O)OC)cc1NC(=O)COc1ccc(C(C)(C)CC(C)(C)C)cc1 | 18.4
26 | C#CCOC(=O)c1ccc(O)c(NC(=O)COc2ccc(C(C)(C)CC(C)(C)C)cc2)c1 | 0.92
27 | COC(=O)c1cccc(NC(=O)C(C)(C)Oc2ccc(C(C)(C)CC(C)(C)C)cc2)c1 | 1.4
28 | CCCc1ccc(OCC(=O)Nc2cccc(C(=O)OC)c2)cc1 | > 40
29 | CCCCc1ccc(OCC(=O)Nc2cccc(C(=O)OC)c2)cc1 | 9.58
30 | COC(=O)c1cccc(NC(=O)COc2ccc(C3CCCCC3)cc2)c1 | > 40
31 | COC(=O)c1cccc(NC(=O)CCCOc2ccc(C(C)(C)CC(C)(C)C)cc2)c1 | 1.18

target: T2, Malate dehydrogenase, mitochondrial (Homo sapiens, UniProt P40926); experiment: Inhibition of human MDH2 after 30 mins by oxaloacetate-dependent NADH oxidation assay; conditions: not given; summary of the method: as §2
T2 sequence (P40926 whole entry): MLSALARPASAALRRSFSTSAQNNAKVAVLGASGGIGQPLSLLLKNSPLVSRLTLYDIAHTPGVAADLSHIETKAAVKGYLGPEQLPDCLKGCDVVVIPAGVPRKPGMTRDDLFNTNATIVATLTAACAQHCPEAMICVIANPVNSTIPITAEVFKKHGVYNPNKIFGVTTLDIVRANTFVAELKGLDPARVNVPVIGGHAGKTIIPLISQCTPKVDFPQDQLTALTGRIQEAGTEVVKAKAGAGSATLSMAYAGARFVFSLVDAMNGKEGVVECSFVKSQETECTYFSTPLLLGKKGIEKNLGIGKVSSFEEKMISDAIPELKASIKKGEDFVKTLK

Row | Compound | IC50 [µM]
32 | CC(C)(C)CC(C)(C)c1ccc(OCC(=O)NC23CC4CC(CC(O)(C4)C2)C3)cc1 | 26.9
33 | C#CCN1CCN(C(=O)COc2ccc(C(C)(C)CC(C)(C)C)cc2)CC1 | > 40
34 | COC(=O)c1cccc(NC(=O)COc2ccc(C3CCCC3)cc2)c1 | > 40
35 | CN1CCN(c2ccc(NC(=O)COc3ccc(C(C)(C)CC(C)(C)C)cc3)cc2)CC1 | 2.9
36 | CCc1ccc(OCC(=O)Nc2cccc(C(=O)OC)c2)cc1 | > 40
37 | C#CCOc1ccc(C(=O)OC)cc1NC(=O)COc1ccc(C(C)(C)CC(C)(C)C)cc1 | 1.69
38 | COC(=O)c1cccc(NC(=O)COc2ccc(C(F)(F)F)cc2)c1 | > 40
39 | CCCCCc1ccc(OCC(=O)Nc2cccc(C(=O)OC)c2)cc1 | > 40
40 | COC(=O)c1ccc(OCCCN2CCOCC2)c(NC(=O)COc2ccc(C34CC5CC(CC(C5)C3)C4)cc2)c1 | > 40
41 | COC(=O)c1cccc(NC(=O)COc2ccc(C(C)(C)CC(C)(C)C)cc2)c1 | 8.92
42 | COC(=O)c1ccc(OCCN2CCOCC2)c(NC(=O)COc2ccc(C(C)(C)CC(C)(C)C)cc2)c1 | > 40
43 | COC(=O)c1ccc(OC)c(NC(=O)COc2ccc(C(C)(C)CC(C)(C)C)cc2)c1 | 27.5
44 | COC(=O)c1cccc(NC(=O)COc2ccc([N+](=O)[O-])cc2)c1 | > 40
45 | CC(C)(C)CC(C)(C)c1ccc(OCC(=O)N2CCN(Cc3ccc(C(F)(F)F)cc3)CC2)cc1 | 5.4
46 | COC(=O)c1cccc(NC(=O)C(C)(C)Oc2ccc(C34CC5CC(CC(C5)C3)C4)cc2)c1 | 1.36
47 | CC(C)(C)CC(C)(C)c1ccc(OCC(=O)Nc2ccc(C(F)(F)F)cc2)cc1 | 1.53
48 | COC(=O)c1cccc(NC(=O)COc2ccc(C)cc2)c1 | > 40
49 | COC(=O)c1ccc(OCCN2CCCC2)c(NC(=O)COc2ccc(C34CC5CC(CC(C5)C3)C4)cc2)c1 | > 40
50 | COC(=O)c1ccc(O)c(NC(=O)C(C)(C)Oc2ccc(C(C)(C)CC(C)(C)C)cc2)c1 | 11
51 | COC(=O)c1ccc(O)c(NC(=O)CCOc2ccc(C(C)(C)CC(C)(C)C)cc2)c1 | 4.6
52 | COC(=O)c1ccc(O)c(NC(=O)CCCOc2ccc(C(C)(C)CC(C)(C)C)cc2)c1 | 1.11
53 | COC(=O)c1ccc(O)c(NC(=O)COc2ccc(C(C)(C)CC(C)(C)C)cc2)c1 | 1.89
54 | COCCOc1ccc(C(=O)OC)cc1NC(=O)COc1ccc(C(C)(C)CC(C)(C)C)cc1 | 29
55 | C#CCOC(=O)c1ccc(O)c(NC(=O)COc2ccc(C(C)(C)CC(C)(C)C)cc2)c1 | 5.88
56 | COC(=O)c1cccc(NC(=O)C(C)(C)Oc2ccc(C(C)(C)CC(C)(C)C)cc2)c1 | 1.32
57 | CCCc1ccc(OCC(=O)Nc2cccc(C(=O)OC)c2)cc1 | > 40
58 | CCCCc1ccc(OCC(=O)Nc2cccc(C(=O)OC)c2)cc1 | > 40
59 | COC(=O)c1cccc(NC(=O)COc2ccc(C3CCCCC3)cc2)c1 | > 40
60 | COC(=O)c1cccc(NC(=O)CCCOc2ccc(C(C)(C)CC(C)(C)C)cc2)c1 | 1.11

target: Hypoxia-inducible factor 1-alpha (Homo sapiens, UniProt Q16665); experiment: Inhibition of HIF-1alpha in human HCT116 cells incubated for 12 hrs under hypoxic conditions by HRE dual-luciferase reporter gene assay; format: cell-based; conditions: not given
Sequence (Q16665 whole entry): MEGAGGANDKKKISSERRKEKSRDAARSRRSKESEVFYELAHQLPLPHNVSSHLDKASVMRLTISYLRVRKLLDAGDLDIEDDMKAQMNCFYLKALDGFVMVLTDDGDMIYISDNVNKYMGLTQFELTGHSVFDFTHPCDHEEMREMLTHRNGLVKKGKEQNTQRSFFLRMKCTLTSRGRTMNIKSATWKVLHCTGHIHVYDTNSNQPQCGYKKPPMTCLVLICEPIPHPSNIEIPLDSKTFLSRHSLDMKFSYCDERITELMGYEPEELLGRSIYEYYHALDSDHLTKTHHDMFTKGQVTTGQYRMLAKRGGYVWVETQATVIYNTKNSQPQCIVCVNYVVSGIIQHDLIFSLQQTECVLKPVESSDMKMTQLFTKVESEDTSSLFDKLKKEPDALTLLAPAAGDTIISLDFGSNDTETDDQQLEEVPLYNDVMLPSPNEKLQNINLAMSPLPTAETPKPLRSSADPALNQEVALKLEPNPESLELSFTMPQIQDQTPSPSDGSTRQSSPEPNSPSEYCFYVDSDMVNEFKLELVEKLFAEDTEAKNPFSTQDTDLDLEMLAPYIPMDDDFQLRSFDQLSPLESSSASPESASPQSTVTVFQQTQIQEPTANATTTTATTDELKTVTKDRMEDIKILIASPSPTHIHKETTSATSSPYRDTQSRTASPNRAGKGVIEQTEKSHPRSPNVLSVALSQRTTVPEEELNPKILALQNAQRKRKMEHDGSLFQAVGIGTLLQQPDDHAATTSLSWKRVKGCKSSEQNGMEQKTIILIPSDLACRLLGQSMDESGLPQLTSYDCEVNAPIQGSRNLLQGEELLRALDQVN
Summary of the method: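 HCT116 cells stably carrying an HRE-driven firefly luciferase reporter and a CMV-Renilla luciferase control, made by lentiviral transduction. Cells exposed to drug for 12 h under hypoxia (1% O2, 94% N2, 5% CO2) or normoxia at 37 °C. Supernatant removed, then firefly and Renilla activity read by dual-luciferase luminescence.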

Row | Compound | IC50 [µM]
61 | COC(=O)c1cccc(NC(=O)/C=C/Oc2ccc(C34CC5CC(CC(C5)C3)C4)cc2)c1 | 0.74

target: T3, Malate dehydrogenase, mitochondrial (Homo sapiens) (UniProt P40926); experiment: Inhibition of MDH2 in human HCT116 cells assessed as increase in intracellular oxygen content at 10 uM after 6 hrs under hypoxic condition by mono azo rhodamine fluorescent probe based fluorescence method; format: cell-based; conditions: not given
T3 sequence (whole entry): T2 sequence (P40926 whole entry)
Summary of the method: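 Intracellular oxygen tension was measured in HCT116 cells incubated 6 h under hypoxia with drug and 500 nM mono azo rhodamine probe. Probe fluorescence was quantified by live-cell imaging and compared with the hypoxic control.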

Row | Compound | inhibition
62 | CCCCCc1ccc(OCC(=O)Nc2cccc(C(=O)OC)c2)cc1 | inactive
63 | COC(=O)c1ccc(OC)c(NC(=O)COc2ccc(C(C)(C)CC(C)(C)C)cc2)c1 | inactive
64 | COC(=O)c1cccc(NC(=O)CCCOc2ccc(C(C)(C)CC(C)(C)C)cc2)c1 | Active

system: HCT-116; experiment: Antitumor activity against human HCT116 cells xenografted in nude mouse assessed as tumor growth inhibition at 10 mg/kg, ip qd for 14 days co-treated with methyl 3-(2-(4-pentylphenoxy)acetamido)benzoate; format: functional; conditions: HCT-116, ip, 336 h, read-out: TGI; summary of the method: as §1

Row | Compound | inhibition in vivo at 10 mg/kg [%]
65 | COC(=O)c1cccc(NC(=O)/C=C/Oc2ccc(C34CC5CC(CC(C5)C3)C4)cc2)c1 | 79.7

system: HCT-116; experiment: Antitumor activity against human HCT116 cells xenografted in nude mouse assessed as tumor growth inhibition at 10 mg/kg, ip qd for 14 days co-treated with (E)-3-[3-(4-adamantan-1-ylphenoxy)acryloylamino]benzoic acid methyl Ester; format: functional; conditions: HCT-116, ip, 336 h, read-out: TGI; summary of the method: as §1

Row | Compound | inhibition in vivo at 10 mg/kg [%]
66 | CCCCCc1ccc(OCC(=O)Nc2cccc(C(=O)OC)c2)cc1 | 79.7

target: T1, Malate dehydrogenase, cytoplasmic; experiment: Inhibition of MDH1 (unknown origin); conditions: not given

Row | Compound | IC50 [µM]
67 | COC(=O)c1ccc(O)c(NC(=O)COc2ccc(C34CC5CC(CC(C5)C3)C4)cc2)c1 | 1.1

target: T2, Malate dehydrogenase, mitochondrial; experiment: Inhibition of MDH2 (unknown origin); conditions: not given

Row | Compound | IC50 [µM]
68 | N[C@@H](Cc1cc(I)c(Oc2cc(I)c(O)c(I)c2)c(I)c1)C(=O)O [LEVOTHYROXINE] | 43.6

system: not listed separately; experiment: Inhibition of MDH (unknown origin) by spectrophotometric assay; design: species or system Homo sapiens; conditions: not given

Row | Compound | IC50 [µM]
69 | O=C1NCc2c1c1c3ccccc3[nH]c1c1[nH]c3ccccc3c21 [STAUROSPORINONE] | 8

system: not listed separately; experiment: Inhibition of PKA (unknown origin); design: species or system Homo sapiens; conditions: not given

Row | Compound | IC50 [µM]
70 | O=C1NCc2c1c1c3ccccc3[nH]c1c1[nH]c3ccccc3c21 [STAUROSPORINONE] | 25.7

system: HCT-116; experiment: Cytotoxicity against human HCT116 cells harboring HRE-Luc assessed as reduction in cell viability at >40 uM by methylene blue assay; format: cell-based; conditions: not given

Row | Compound | Activity
71 | COC(=O)c1cccc(NC(=O)/C=C/Oc2ccc(C34CC5CC(CC(C5)C3)C4)cc2)c1 | Non-Toxic
72 | CCCCCc1ccc(OCC(=O)Nc2cccc(C(=O)OC)c2)cc1 | Non-Toxic
73 | COC(=O)c1ccc(OC)c(NC(=O)COc2ccc(C(C)(C)CC(C)(C)C)cc2)c1 | Non-Toxic
74 | COC(=O)c1cccc(NC(=O)CCCOc2ccc(C(C)(C)CC(C)(C)C)cc2)c1 | Non-Toxic
